TRPC4 inh: TRPC4 (mouse) channel inhibition | Q9QUQ5 | HEK293 TRPC4beta/mu-opioid, DAMGO-evoked Fluo4 calcium flux; stronger effect = lower value | B-score at 10 µM | 300,000 compounds, 0.39% hits | AID 2247;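 active = B-score over 3 SD under the library average, no early fluorescence shift, positive overall ratio signal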
Target sequence (Q9QUQ5 whole entry, looked up): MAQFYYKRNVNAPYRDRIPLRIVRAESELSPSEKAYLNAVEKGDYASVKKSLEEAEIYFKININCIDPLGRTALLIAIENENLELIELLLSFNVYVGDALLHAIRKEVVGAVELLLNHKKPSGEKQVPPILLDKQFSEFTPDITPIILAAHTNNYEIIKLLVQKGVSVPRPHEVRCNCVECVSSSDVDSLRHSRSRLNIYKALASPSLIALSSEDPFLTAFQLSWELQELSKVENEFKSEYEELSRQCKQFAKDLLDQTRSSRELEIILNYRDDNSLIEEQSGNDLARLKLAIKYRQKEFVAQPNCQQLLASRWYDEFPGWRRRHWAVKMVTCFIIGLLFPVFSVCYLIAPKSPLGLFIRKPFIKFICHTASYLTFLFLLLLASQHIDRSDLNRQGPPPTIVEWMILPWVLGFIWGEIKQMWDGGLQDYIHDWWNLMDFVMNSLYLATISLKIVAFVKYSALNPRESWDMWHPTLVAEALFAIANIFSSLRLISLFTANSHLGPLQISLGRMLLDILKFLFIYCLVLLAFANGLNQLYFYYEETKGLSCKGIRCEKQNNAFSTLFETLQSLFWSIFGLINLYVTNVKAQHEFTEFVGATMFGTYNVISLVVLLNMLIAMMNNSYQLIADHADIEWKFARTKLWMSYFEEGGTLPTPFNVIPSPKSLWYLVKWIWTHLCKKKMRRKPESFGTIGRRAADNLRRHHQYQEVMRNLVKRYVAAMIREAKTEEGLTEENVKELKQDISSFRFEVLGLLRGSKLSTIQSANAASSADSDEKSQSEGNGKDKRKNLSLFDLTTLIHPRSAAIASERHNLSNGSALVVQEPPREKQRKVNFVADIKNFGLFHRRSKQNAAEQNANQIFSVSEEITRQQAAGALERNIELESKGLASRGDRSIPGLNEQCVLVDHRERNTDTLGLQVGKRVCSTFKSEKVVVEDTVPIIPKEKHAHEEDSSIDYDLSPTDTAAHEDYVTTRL
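Material: HEK293 cells with stable TRPC4beta plus mu-opioid receptor expression; probe or stimulus: DAMGO in two steps, submaximal then maximal; technique: Fluo4 calcium fluorescence by kinetic imaging, 5 s 1 Hz baseline; measure: integrated fluorescence ratio relative to baseline, converted to per-well B score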
TRPC6 activator: activators of mouse TRPC6 channel. HEK293-TRPC6 membrane potential dye fluorescence; stronger effect = higher value. AID 2550. B-score at 10 µM. Q61143. 310,000 compounds, 0.13% hits;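 active = B-score of the integrated fluorescence ratio above library mean plus 3 SD, and starting fluorescence ratio within library mean plus 5 SD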;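 also: higher score means more depolarization so channel activation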
TRPC4 agonist: TRPC4 (mouse) channel activation. B-score at 10 µM. HEK293 TRPC4beta/mu-opioid, Fluo4 calcium fluorescence; stronger effect = higher value. 310,000 compounds, 0.49% hits. Q9QUQ5;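 active = B-score above 5 SD of library B-scores, and initial fluorescence ratio not above library mean plus 5 SD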;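 also: positive B-score marks a calcium rise read as TRPC4 activation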
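System – HEK293 cells stably co-expressing mouse TRPC4beta and mu-opioid receptor · Signal – Fluo4 calcium-sensitive dye fluorescence, kinetic, 1 Hz baseline · Benchmarks – buffer (low) and maximal DAMGO (high) · Read-out – B score of integrated fluorescence ratio per well · Incubation – dye loading 45 min room temperature, 110 s kinetic read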
TRPC4 potent: allosteric potentiators of mouse TRPC4 channel; HEK293 TRPC4beta/mu-opioid, DAMGO EC20, Fluo-4 Ca2+ flux; stronger effect = higher value; Q9QUQ5; B-score at 10 µM; 310,000 compounds, 0.42% hits;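 active = B-score of calcium response area above 5 SD of library B-scores, with initial fluorescence ratio within 5 SD of library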
TRPC6 inhibitor: inhibitors of mouse TRPC6 channel | B-score at 10 µM | HEK293-TRPC6, membrane potential dye, ACh-evoked depolarization; stronger effect = lower value | 310,000 compounds, 1.1% hits | Q61143 | AID 2553;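 active = B-score under library mean minus 3 SD, initial fluorescence not abnormally high, positive integrated signal ratio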;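 also: B-score derived from integrated fluorescence ratio over the kinetic read; more negative B-score means stronger inhibition of depolarization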
TRPC4 sel inh 2: second selectivity test of TRPC6 inhibitors: effect on mouse TRPC4; shares compounds with TRPC6 inhibitor; HEK293 TRPC4/MOR, membrane potential dye fluorescence; channel activated by saturating DAMGO dose; inhibition, % at 10 µM; 920 compounds, 42% hits;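 active = compounds whose fluorescence signal differed from control wells by over 3 SD, either direction, in both duplicate plates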
TRPC4 spec: tests whether TRPC6 inhibitors also affect mouse TRPC4; activity change, negative = inhibition, % at 10 µM; 920 compounds, 61% hits; HEK293 TRPC4/mu-opioid, membrane potential fluorescence; AID 2777; shares compounds with TRPC6 inhibitor;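 active = rise or fall in signal beyond 3 SD of buffer-only wells in both replicate plates, either sign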;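 also: integrated kinetic ratio of fluorescence range over baseline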
HEK293 MPD ctr 2-1: parental HEK293 nonspecific activity of TRPC6 inhibitors, second screen | 920 compounds, 31% hits | signal change vs control, % at 10 µM | shares compounds with TRPC6 inhibitor | parental HEK293 membrane potential dye fluorescence; maximal acetylcholine challenge after compound addition;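 active = membrane potential signal moving either way by over 3 SD of the maximum-effect control, in both duplicate plates, meaning non-specific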
HEK293 MPD ctr-1: checks TRPC6 inhibitor effects in parental HEK293 cells | shares compounds with TRPC6 inhibitor | AID 2780 | membrane potential signal change, % at 10 µM | parental HEK293 membrane potential dye fluorescence | 920 compounds, 60% hits;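 active = membrane potential signal shifting up or down by more than 3 SD of buffer-only wells, on both duplicate plates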
HEK293 MPD ctr-2: parental HEK293 nonspecific activity of TRPC6 modulators | shares compounds with TRPC6 inhibitor | membrane potential dye fluorescence | membrane potential signal change, % at 10 µM | 2,400 compounds, 51% hits;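 active = membrane potential signal moves up or down beyond 5 SD from buffer-only wells, on both duplicate plates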
HEK293 MPD ctr 2-2: second counter-screen for TRPC6 modulators: effect in parental HEK293 cells | shares compounds with TRPC6 inhibitor | membrane potential dye fluorescence; after compound, maximal acetylcholine stimulation | inhibition, % at 10 µM | 2,400 compounds, 14% hits;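 active = membrane potential signal drops by more than 5 SD from the mean control signal, in both duplicate plates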
TRPC4 ctr mod: tests whether TRPC6 modulators also affect mouse TRPC4. shares compounds with TRPC6 inhibitor. HEK293 TRPC4/mu-opioid, membrane potential fluorescence. percent change from control (negative = decrease, positive = increase), % at 10 µM. 2,400 compounds, 69% hits. AID 488927;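 active = membrane potential signal moved up or down beyond 5 SD of buffer control wells, in both duplicate plates, actives on both sides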
TRPC4/MOR inh 2: mouse TRPC4 off-target activity of TRPC6 modulators, second screen. shares compounds with TRPC6 inhibitor. HEK293 TRPC4/mu-opioid, membrane potential dye fluorescence; stimulated with maximal-effect DAMGO. inhibition, % at 10 µM. 2,400 compounds, 55% hits;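 active = drop in membrane potential signal beyond 5 SD of the control wells in both duplicate plates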;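 also: TRPC4 counter screen for TRPC6 hits run under conditions tuned for TRPC6 not TRPC4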
TRPC6 block conf: mouse TRPC6 inhibitor confirmation. shares compounds with TRPC6 inhibitor. HEK293-TRPC6, membrane potential dye, ACh-evoked depolarization. inhibition, % at 10 µM. 3,300 compounds, 43% hits;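 active = fluorescence ratio falls more than 5 SD below the full-stimulation control mean, in both duplicate runs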;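 also: integrated fluorescence ratio of peak minus minimum over baseline after agonist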
TRPC6 act conf: confirmation of mouse TRPC6 activators | 2,800 compounds, 11% hits | HEK293-TRPC6 membrane potential dye fluorescence, FDSS | shares compounds with TRPC6 inhibitor | activation, % at 10 µM;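 active = ratio signal rise beyond 5 SD above unstimulated control wells' mean, seen in both duplicate runs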
Of the large screens only hits and unclear results are named; the others gave an inactive call (follow-up assays come after a bar, where shown). Most compounds without a hit are left out; they make up all but 2.3% or so of the library.

O=C(O)c1ccc[n+](Cc2ccc([N+](=O)[O-])cc2)c1	none
O=C1CNC(=O)/C(=C\c2ccccc2)N1	none
CC(=O)N1N=C(c2c(-c3ccccc3)c3cc(Br)ccc3[nH]c2=O)CC1c1ccco1 (stereo not given)	none
Cc1ccc2nc(C)cc(C(=O)OCC(=O)Nc3c(C)n(C)n(-c4ccccc4)c3=O)c2c1	none
COc1cc(/C=C(/C#N)C(=O)NC(C)c2ccccc2)cc(OC)c1O (stereo not given)	TRPC6 inhibitor -5.3 | HEK293 MPD ctr-2 415% | HEK293 MPD ctr 2-2 inactive | TRPC4 ctr mod 48% | TRPC4/MOR inh 2 29% | TRPC6 block conf 51%
Cc1ccc(C)c(N(CC(=O)NC2CCCC2)C(=O)c2oc(C(C)(C)C)cc2C)c1	none
CCN(CC)CCSc1nnc2c3cc(C)ccc3n(Cc3ccccc3)c2n1	TRPC6 inhibitor -7.12 | TRPC4 sel inh 2 27.0% | TRPC4 spec 13.9% | HEK293 MPD ctr 2-1 inactive | HEK293 MPD ctr-1 -213.0% | TRPC6 block conf inactive | TRPC6 act conf inactive
N#CCCn1nc(-c2ccc([N+](=O)[O-])cc2)cc1Nc1ccccc1NC(=O)C(F)(F)F	none
CN(C)CCCN(C(=O)c1ccco1)c1nc2ccc(Br)cc2s1	TRPC6 inhibitor -8.1 | HEK293 MPD ctr-2 -120% | HEK293 MPD ctr 2-2 inactive | TRPC4 ctr mod -34% | TRPC4/MOR inh 2 71% | TRPC6 block conf inactive | TRPC6 act conf inactive
O=C1CCC([N+](=O)[O-])C(c2ccccc2C(F)(F)F)N1 (stereo not given)	TRPC6 inhibitor -5.1 | HEK293 MPD ctr-2 inactive | HEK293 MPD ctr 2-2 inactive | TRPC4 ctr mod inactive | TRPC4/MOR inh 2 inactive | TRPC6 block conf inactive | TRPC6 act conf inactive
Cc1ccc(-n2cccn2)c(CN2CCCC(C(=O)c3ccc4c(c3)OCO4)C2)c1 (stereo not given)	TRPC4 inh -8, TRPC6 inhibitor -6.83 | HEK293 MPD ctr-2 190.0% | HEK293 MPD ctr 2-2 inactive | TRPC4 ctr mod 14.5% | TRPC4/MOR inh 2 83.0% | TRPC6 block conf 53.0%
Cc1ccc(CN2CCN(Cc3cccc4nccnc34)CC2CCO)cc1 (stereo not given)	none
Cc1cc(C)n(S(=O)(=O)c2ccc(F)cc2)n1	none
O=C(/C=C/c1ccccc1)NC(=S)NNC(=O)Cc1cccs1	none
C/C(N)=C(/C#N)C(=O)COC(=O)c1ccccc1Cc1ccccc1	TRPC6 inhibitor -8.26 | TRPC4 sel inh 2 inactive | TRPC4 spec -11.1% | HEK293 MPD ctr 2-1 inactive | HEK293 MPD ctr-1 inactive | TRPC6 block conf inactive | TRPC6 act conf inactive

Compound activity deposited in PubChem by Johns Hopkins Ion Channel Center.
